Experimental findings from ChEMBL document CHEMBL4396895, “Identification and Optimization of Novel Cathepsin C Inhibitors Derived from EGFR Inhibitors” (J Med Chem, 2019) are described below.

Series [1] has as its target Epidermal growth factor receptor (Homo sapiens, UniProt P00533). The series is described as follows: Inhibition of EGFR (unknown origin) up to 10 uM using biotin-labelled peptide as substrate preincubated for 2 hrs followed by substrate addition and measured after 30 mins by HTRF FRET assay. Summed up: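 EGFR WT was used at 0.1 nM final in 50 mM HEPES pH 7.0, 0.02% NaN3, 0.01% BSA, 0.1 mM orthovanadate, 10 mM MgCl2, 2.5 mM DTT, 6.25 nM SEB. It was preincubated with compound for 2 h. Biotin-peptide (1.4 μM) and ATP (20 μM) were then added for 30 min at RT. Read-out was HTRF/TR-FRET (Ex 320, Em 615/665 nm) with a sigmoidal curve fit.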

Another series has as its target Dipeptidyl peptidase 1 (Homo sapiens, UniProt P53634). The series can be described thus: Inhibition of cathepsin C in human U937 cells using H-Gly-Phe-AFC as substrate preincubated for 4 hrs followed by substrate addition and measured after 60 mins. It counts as cell-based. The method in brief:
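THP1 or U937 cells, grown in RPMI 1640 with 10% FBS, were seeded at 1.0 × 10^6/mL. They were preincubated with threefold serial dilutions of compound for 4 h at 37 °C. H-Gly-Phe-AFC was then added from a 100 μM solution and fluorescence was read after 60 min at 37 °C. Values are means of at least two experiments.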

Series [2] in a line: Intrinsic clearance in human liver microsomes assessed per mg protein measured after 60 mins in presence of NADPH by LC-MS/MS analysis. It counts as ADME, Microsome. The note with it: read-out: CLH.
Series [3] can be described thus: Intrinsic clearance in rat liver microsomes assessed per mg protein measured after 60 mins in presence of NADPH by LC-MS/MS analysis. The series is classed as ADME, Microsome. The note with it: read-out: CLH.
The target in a further series is T1, Cytochrome P450 1A2 (Homo sapiens, UniProt P05177).
T1 sequence (P05177 whole entry): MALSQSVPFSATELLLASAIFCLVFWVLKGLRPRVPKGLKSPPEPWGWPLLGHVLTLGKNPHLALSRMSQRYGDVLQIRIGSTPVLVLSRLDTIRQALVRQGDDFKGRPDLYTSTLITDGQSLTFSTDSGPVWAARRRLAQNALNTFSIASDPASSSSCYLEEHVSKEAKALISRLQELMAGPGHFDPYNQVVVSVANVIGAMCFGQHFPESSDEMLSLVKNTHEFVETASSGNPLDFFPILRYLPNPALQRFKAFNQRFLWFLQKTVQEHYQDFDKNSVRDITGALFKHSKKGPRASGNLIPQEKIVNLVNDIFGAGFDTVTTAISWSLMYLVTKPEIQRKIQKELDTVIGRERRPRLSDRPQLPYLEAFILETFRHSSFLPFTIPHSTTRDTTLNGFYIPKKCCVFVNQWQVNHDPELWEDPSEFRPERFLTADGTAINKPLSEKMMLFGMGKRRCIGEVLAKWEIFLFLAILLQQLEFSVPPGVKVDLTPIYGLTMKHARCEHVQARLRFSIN
The series is described as follows: Inhibition of CYP1A2 (unknown origin). The series is classed as ADME. The method in brief:
(§1)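 Tested against recombinant human cytochrome P450 isoforms 1A2, 2D6, 3A4, 2C9 and 2C19.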

The target in the next series is Cytochrome P450 2D6 (Homo sapiens, UniProt P10635). The series is described as follows: Inhibition of CYP2D6 (unknown origin). The series is classed as ADME. Summed up:
as §1

The nature of series [4]: AUC infinity in C57BL/6 mouse at 10 mg/kg, ip by LC-MS/MS analysis. The note with it: in vivo. It counts as ADME, organism-based. Also on record: dose 10 mg/kg, route intraperitoneal, time infinity. The method in brief: (§2)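 Male C57BL/6 mice (n = 3) were dosed with a single IV dose of 2 mg/kg or an IP or PO dose of 10 mg/kg. Vehicle: 0.5% Methocel and 0.1% Tween-80 in citrate buffer, pH 3. Blood was drawn by eye puncture at several time points and analysed by LC-MS/MS. Parameters came from noncompartmental analysis of individual animals and are reported as means.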

Series [5] in a line: Half life in C57BL/6 mouse at 10 mg/kg, ip by LC-MS/MS analysis. It counts as ADME, organism-based. The note with it: in vivo. Summed up: as §2
Series [6] in a line: Cmax in C57BL/6 mouse at 10 mg/kg, ip by LC-MS/MS analysis. It counts as ADME, organism-based. More on the design: dose 10 mg/kg, route intraperitoneal. The note with it: in vivo. The method in brief: as §2
The nature of series [7]: Bioavailability in C57BL/6 mouse at 10 mg/kg, ip by LC-MS/MS analysis. It counts as ADME, organism-based. The note with it: in vivo. The method in brief: as §2
Series [8] in a line: Tmax in C57BL/6 mouse at 10 mg/kg, po by LC-MS/MS analysis. The series is classed as ADME, organism-based. The note with it: in vivo. The method in brief: as §2
A short description of series [9]: Drug uptake in C57BL/6 mouse lung at 10 mg/kg, po by LC-MS/MS analysis. The series is classed as ADME, organism-based. The note with it: in vivo.
Series [10] is described as follows: Drug uptake in C57BL/6 mouse kidney at 10 mg/kg, po by LC-MS/MS analysis. It counts as ADME, organism-based. The note with it: in vivo.
For series [11], the system named is Mus musculus. The series is described as follows: In vivo inhibition of CatC in po dosed C57BL/6 mouse blood administered twice daily for 6 days using Gly-Phe-AFC as substrate measured up to 90 mins by fluorescence assay. It counts as functional, organism-based. Summed up:
(§3)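 C57BL/6 mice (20−25 g; n = 10 per group) received oral doses twice daily at 6.7, 20 or 60 mg/kg for 6 days. The vehicle group got 0.5% Methocel and 0.1% Tween-80 in 100 mM citrate buffer, pH 3. Blood was drawn by eye puncture 14 h after the last dose. Bone marrow was flushed from femurs and tibias with ice-cold RPMI 1640. Cells were lysed in 50 mM Tris pH 7.4, 750 mM NaCl, 1% Triton X-100, sonicated on ice and stored at −80 °C. Lysates were diluted by protein content, with blood diluted 5-fold more than marrow. Kinetics were followed for up to 90 min. Results are % of the vehicle mean.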

The subject of series [12] is Mus musculus. The series can be described thus: In vivo inhibition of CatC in po dosed C57BL/6 mouse blood assessed as reduction in neutrophil elastase activation administered twice daily for 6 days using methoxysuccinyl-Ala-Ala-Pro-Val-AMC as substrate measured up to 90 mins by fluorescence assay. It counts as functional, organism-based. The method in brief: as §3

Series [13] concerns Mus musculus. The series can be described thus: In vivo inhibition of CatC in po dosed C57BL/6 mouse bone marrow assessed as reduction in neutrophil elastase activation administered twice daily for 6 days using methoxysuccinyl-Ala-Ala-Pro-Val-AMC as substrate measured up to 90 mins by fluorescence assay. It counts as functional, organism-based. The method in brief: as §3
Series [14] relates to Mus musculus. The series can be described thus: In vivo inhibition of CatC in po dosed C57BL/6 mouse bone marrow assessed as reduction in proteinase 3 activation administered twice daily for 6 days using aminobenzoyl-Val-Ala-Asp-Cys-Ala-Asp-Gln-ethylenediamine 2,4-dinitrophenyl as substrate measured up to 90 mins by fluorescence assay. It counts as functional, organism-based. Summed up: as §3

For series [15], the system named is Mus musculus. The series can be described thus: In vivo inhibition of CatC in po dosed C57BL/6 mouse blood assessed as reduction in CatG activation administered twice daily for 6 days using N-succinyl-Ala-Ala-Pro-Phe-pNA as substrate measured up to 90 mins by fluorescence assay. The series is classed as functional, organism-based. Summed up: as §3
In series [16] the test system is Mus musculus. The series is described as follows: In vivo inhibition of CatC in po dosed C57BL/6 mouse bone marrow assessed as reduction in CatG activation administered twice daily for 6 days using N-succinyl-Ala-Ala-Pro-Phe-pNA as substrate measured up to 90 mins by fluorescence assay. It counts as functional, organism-based. The method in brief:
as §3

The nature of series [17]: Toxicity in C57BL/6 mouse at 60 mg/kg, po administered twice daily for 6 days. The series is classed as organism-based. The note with it: in vivo, 144 h.
Series [18] can be described thus: Toxicity in C57BL/6 mouse assessed as effect on WBC level at 60 mg/kg, po administered twice daily for 6 days. It counts as organism-based. The note with it: in vivo, 144 h.

Activity calls are given as the source filed them. The calls are words filed in the database; no cut-off is given here. Bounds are passed on as bounds.

Dipeptidyl peptidase 1, sequence (P53634 25-134 limits assumed): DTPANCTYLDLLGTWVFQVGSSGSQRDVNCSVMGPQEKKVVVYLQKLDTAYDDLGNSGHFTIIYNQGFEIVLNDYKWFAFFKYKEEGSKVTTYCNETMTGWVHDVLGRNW
Dipeptidyl peptidase 1, sequence (P53634 231-394 limits assumed): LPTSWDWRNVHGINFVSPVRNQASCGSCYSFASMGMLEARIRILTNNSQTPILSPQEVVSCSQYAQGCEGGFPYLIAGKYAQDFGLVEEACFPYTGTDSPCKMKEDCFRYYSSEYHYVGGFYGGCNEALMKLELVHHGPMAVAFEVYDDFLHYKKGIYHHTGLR
Dipeptidyl peptidase 1, sequence (P53634 395-463 limits assumed): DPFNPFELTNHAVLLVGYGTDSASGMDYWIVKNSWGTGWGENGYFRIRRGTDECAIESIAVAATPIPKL
Cytochrome P450 2D6, sequence (P10635 whole entry): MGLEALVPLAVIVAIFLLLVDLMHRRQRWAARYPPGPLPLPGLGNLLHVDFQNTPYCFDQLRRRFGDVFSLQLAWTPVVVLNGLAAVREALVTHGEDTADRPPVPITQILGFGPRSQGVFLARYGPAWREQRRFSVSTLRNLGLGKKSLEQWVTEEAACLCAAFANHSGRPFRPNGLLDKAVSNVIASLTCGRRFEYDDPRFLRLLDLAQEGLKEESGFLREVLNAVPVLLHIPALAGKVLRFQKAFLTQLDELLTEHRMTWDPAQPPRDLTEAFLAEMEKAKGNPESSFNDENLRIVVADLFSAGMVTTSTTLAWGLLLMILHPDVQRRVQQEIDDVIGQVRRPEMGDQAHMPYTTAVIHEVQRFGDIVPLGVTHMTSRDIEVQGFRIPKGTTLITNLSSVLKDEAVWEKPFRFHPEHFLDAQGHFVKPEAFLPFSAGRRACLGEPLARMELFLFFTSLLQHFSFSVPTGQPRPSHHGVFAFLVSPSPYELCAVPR
Epidermal growth factor receptor, sequence (P00533 whole entry): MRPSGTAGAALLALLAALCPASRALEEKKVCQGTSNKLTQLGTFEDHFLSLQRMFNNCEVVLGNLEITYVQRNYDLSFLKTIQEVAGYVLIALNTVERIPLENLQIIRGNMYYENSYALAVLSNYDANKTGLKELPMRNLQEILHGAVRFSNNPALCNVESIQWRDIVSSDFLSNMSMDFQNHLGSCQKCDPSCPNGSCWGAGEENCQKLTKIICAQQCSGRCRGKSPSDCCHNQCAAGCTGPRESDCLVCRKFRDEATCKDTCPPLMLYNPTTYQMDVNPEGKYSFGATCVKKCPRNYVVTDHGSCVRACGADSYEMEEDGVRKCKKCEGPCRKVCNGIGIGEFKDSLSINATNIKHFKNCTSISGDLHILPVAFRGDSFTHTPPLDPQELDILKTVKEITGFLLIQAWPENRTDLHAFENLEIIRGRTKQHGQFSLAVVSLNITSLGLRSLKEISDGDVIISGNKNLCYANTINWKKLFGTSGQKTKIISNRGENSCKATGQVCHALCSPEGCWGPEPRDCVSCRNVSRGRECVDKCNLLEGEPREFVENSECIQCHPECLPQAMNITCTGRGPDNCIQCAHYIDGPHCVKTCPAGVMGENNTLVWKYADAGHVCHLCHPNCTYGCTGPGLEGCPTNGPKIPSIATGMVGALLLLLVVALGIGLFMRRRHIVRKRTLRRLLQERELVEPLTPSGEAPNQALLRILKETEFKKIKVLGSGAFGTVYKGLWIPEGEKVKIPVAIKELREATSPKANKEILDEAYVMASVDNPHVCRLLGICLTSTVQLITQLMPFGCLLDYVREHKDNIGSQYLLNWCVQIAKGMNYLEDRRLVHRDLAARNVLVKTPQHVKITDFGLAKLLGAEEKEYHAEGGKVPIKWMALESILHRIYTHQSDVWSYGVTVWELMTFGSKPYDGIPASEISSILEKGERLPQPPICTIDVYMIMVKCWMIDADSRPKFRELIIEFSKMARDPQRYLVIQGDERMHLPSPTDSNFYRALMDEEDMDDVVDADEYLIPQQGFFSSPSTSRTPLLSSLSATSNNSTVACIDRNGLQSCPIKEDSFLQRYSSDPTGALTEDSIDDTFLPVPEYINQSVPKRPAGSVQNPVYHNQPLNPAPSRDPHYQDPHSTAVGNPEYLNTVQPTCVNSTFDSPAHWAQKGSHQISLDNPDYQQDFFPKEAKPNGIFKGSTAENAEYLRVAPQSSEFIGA

In the case of `C=CC(=O)Nc1cc(Oc2nc(Nc3ccc(N4CCN(C)CC4)cc3OC)ccc2N2CCCCC2)ccc1C`, in [1], the inhibition entry is “inactive”. Moreover, the IC50 was 0.0034 µM at Dipeptidyl peptidase 1, over 10 µM at Cytochrome P450 1A2 and over 10 µM against Cytochrome P450 2D6. Further, the inhibition entry at Dipeptidyl peptidase 1, in the series on Mus musculus [11], with Mus musculus [12], with Mus musculus [13], with Mus musculus [14] and in the series with Mus musculus [15] was “Dose-dependent effect” in each case. Moreover, the inhibition result in the series with Mus musculus [16] was “Dose-dependent effect”. For the same compound, the microsomal CLint in [2] was determined as 1.8 µL/min/mg; in series [3], 6.3 µL/min/mg. Besides, the AUC(0-inf) in series [4] came to 1240 ng·h/mL. The same compound showed a half-life in series [5] of 71.4 min. The Cmax in series [6] came to 766 ng/mL. For the same compound, in series [7], the bioavailability was 20.3%. Further, in series [8], the Tmax worked out at 30 min. The Drug uptake entry in series [9] and in series [10] was “Active” in each case. The Activity entry in series [17] and in [18] was “Non-Toxic” throughout.
